In ChEMBL document CHEMBL1121559, “Fluorinated analogues of 1-(2-chloroethyl)-3-cyclohexyl-1-nitrosourea: an attempt to control metabolism” (1980):
Where “and” joins values, the source holds several entries; their conditions need not be identical. Equal values may be shown once.

Legend:
Mus musculus [1] = assay: Percent increase in life span was measured in mice intracerebrally implanted leukemia L1210 at 25 mg/kg administered intraperitoneally on day 1 only.; format: functional; details: L1210, ip, 24 h, route intraperitoneal
Summary of the method: (§1)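 Mice implanted intracerebrally with an inoculum of 10⁵ L1210 leukemia cells. Compound given intraperitoneally on day 1 only. Read-outs were median day of death, % increase in life span calculated for animals dying, and 45-day survivors over total mice. Tests were run by an external cancer screening group.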

Mus musculus [2] = assay: Percent increase in life span was measured in mice intracerebrally implanted leukemia L1210 at 30 mg/kg administered intraperitoneally on day 1 only.; format: functional; details: L1210, ip, 24 h, route intraperitoneal; summary of the method: as §1
Mus musculus [3] = assay: Median day of death was measured in mice intracerebrally implanted leukemia L1210 at 10 mg/kg administered intraperitoneally on day 1.; format: functional; details: route intraperitoneal; summary of the method: as §1
Mus musculus [4] = assay: Median day of death was measured in mice intracerebrally implanted leukemia L1210 at 15 mg/kg administered intraperitoneally on day 1.; format: functional; details: route intraperitoneal; summary of the method: as §1
Mus musculus [5] = assay: Activity against TLX-5 lymphoma in mice Percent increase in survival time at 80 mg/kg,; format: functional
Mus musculus [6] = assay: Percent increase in life span was measured in mice intracerebrally implanted leukemia L1210 at 10 mg/kg administered intraperitoneally on day 1 only.; format: functional; details: L1210, ip, 24 h, route intraperitoneal; summary of the method: as §1
Mus musculus [7] = assay: Activity against TLX-5 lymphoma in mice Percent increase in survival time at 40 mg/kg,; format: functional
Mus musculus [8] = assay: Activity against TLX-5 lymphoma in mice Percent increase in survival time at 5 mg/kg,; format: functional
Mus musculus [9] = assay: Percent increase in life span was measured in mice intracerebrally implanted leukemia L1210 at 35 mg/kg administered intraperitoneally on day 1 only.; format: functional; details: L1210, ip, 24 h, route intraperitoneal; summary of the method: as §1
Mus musculus [10] = assay: Percent increase in life span was measured in mice intracerebrally implanted leukemia L1210 at 15 mg/kg administered intraperitoneally on day 1 only.; format: functional; details: L1210, ip, 24 h, route intraperitoneal; summary of the method: as §1
Mus musculus [11] = assay: Median day of death was measured in mice intracerebrally implanted leukemia L1210 at 30 mg/kg administered intraperitoneally on day 1.; format: functional; details: route intraperitoneal; summary of the method: as §1
Mus musculus [12] = assay: Activity against TLX-5 lymphoma in mice Percent increase in survival time at 10 mg/kg,; format: functional
Mus musculus [13] = assay: Percent increase in life span was measured in mice intracerebrally implanted leukemia L1210 at 140-30 mg/kg administered intraperitoneally on day 1 only; Toxic; format: functional, organism-based; summary of the method: as §1
Mus musculus [14] = assay: Median day of death was measured in mice intracerebrally implanted leukemia L1210 at 25 mg/kg administered intraperitoneally on day 1.; format: functional; details: route intraperitoneal; summary of the method: as §1
Mus musculus [15] = assay: Activity against TLX-5 lymphoma in mice Percent increase in survival time at 100 mg/kg,; format: functional
Mus musculus [16] = assay: Activity against TLX-5 lymphoma in mice Percent increase in survival time at 20 mg/kg,; format: functional
Mus musculus [17] = assay: Median day of death was measured in mice intracerebrally implanted leukemia L1210 at 35 mg/kg administered intraperitoneally on day 1.; format: functional; details: route intraperitoneal; summary of the method: as §1
Mus musculus [18] = assay: Percent increase in life span was measured in mice intracerebrally implanted leukemia L1210 at 50 mg/kg administered intraperitoneally on day 1 only.; format: functional; details: L1210, ip, 24 h, route intraperitoneal; summary of the method: as §1
Mus musculus [19] = assay: survivors / total number of mice intracerebrally implanted leukemia L1210 at 30 mg/kg administered intraperitoneally on day 1 only. 4-5 day; 1/9; format: functional; details: route intraperitoneal; summary of the method: as §1
Mus musculus [20] = assay: survivors / total number of mice intracerebrally implanted leukemia L1210 at 60 mg/kg administered intraperitoneally on day 1 only. 4-5 day; 8/10; format: functional; details: route intraperitoneal; summary of the method: as §1
Mus musculus [21] = assay: Median day of death was measured in mice intracerebrally implanted leukemia L1210 at 60 mg/kg administered intraperitoneally on day 1.; format: functional; details: route intraperitoneal; summary of the method: as §1
Mus musculus [22] = assay: survivors / total number of mice intracerebrally implanted leukemia L1210 at 30 mg/kg administered intraperitoneally on day 1 only. 4-5 day; 8/10; format: functional; details: route intraperitoneal; summary of the method: as §1
Mus musculus [23] = assay: (§2) Percent increase in life span was measured in mice intracerebrally implanted leukemia L1210 at 80 mg/kg administered intraperitoneally on day 1 only.; format: functional; details: L1210, ip, 24 h, route intraperitoneal; summary of the method: as §1
Mus musculus [24] = assay: Percent increase in life span was measured in mice intracerebrally implanted leukemia L1210 at 60 mg/kg administered intraperitoneally on day 1 only.; format: functional; details: route intraperitoneal; summary of the method: as §1
Mus musculus [25] = assay: survivors / total number of mice intracerebrally implanted leukemia L1210 at 40 mg/kg administered intraperitoneally on day 1 only. 4-5 day; 10/10; format: functional; details: route intraperitoneal; summary of the method: as §1
Mus musculus [26] = assay: Median day of death was measured in mice intracerebrally implanted leukemia L1210 at 40 mg/kg administered intraperitoneally on day 1.; format: functional; details: route intraperitoneal; summary of the method: as §1
Mus musculus [27] = assay: survivors / total number of mice intracerebrally implanted leukemia L1210 at 80 mg/kg administered intraperitoneally on day 1 only. 4-5 day; 3/8; format: functional; details: route intraperitoneal; summary of the method: as §1
Mus musculus [28] = assay: survivors / total number of mice intracerebrally implanted leukemia L1210 at 50 mg/kg administered intraperitoneally on day 1 only. 4-5 day; 8/9; format: functional; details: route intraperitoneal; summary of the method: as §1
Mus musculus [29] = assay: Percent increase in life span was measured in mice intracerebrally implanted leukemia L1210 at 40 mg/kg administered intraperitoneally on day 1 only.; format: functional; details: L1210, ip, 24 h, route intraperitoneal; summary of the method: as §1
Mus musculus [30] = assay: survivors / total number of mice intracerebrally implanted leukemia L1210 at 40 mg/kg administered intraperitoneally on day 1 only. 4-5 day; 8/9; format: functional; details: route intraperitoneal; summary of the method: as §1
Mus musculus [31] = assay: as §2; format: functional; details: L1210, ip, 24 h, route intraperitoneal; summary of the method: as §1; remark: listed apart in the source
Mus musculus [32] = assay: Median day of death was measured in mice intracerebrally implanted leukemia L1210 at 80 mg/kg administered intraperitoneally on day 1.; format: functional; details: route intraperitoneal; summary of the method: as §1
Mus musculus [33] = assay: survivors / total number of mice intracerebrally implanted leukemia L1210 at 60 mg/kg administered intraperitoneally on day 1 only. 4-5 day; 9/10; format: functional; details: route intraperitoneal; summary of the method: as §1
Mus musculus [34] = assay: survivors / total number of mice intracerebrally implanted leukemia L1210 at 50 mg/kg administered intraperitoneally on day 1 only. 4-5 day; 8/10; format: functional; details: route intraperitoneal; summary of the method: as §1

**Q.** Which results are given for `O=NN(CCCl)C(=O)NC1C(F)(F)C(F)(F)C(F)(F)C(F)(F)C1(F)F`?
**A.** ILS at 25 mg/kg (Mus musculus [1]): 0%; ILS at 30 mg/kg (Mus musculus [2]): 0%; Median day of death (Mus musculus [3]): 8; Median day of death (Mus musculus [4]): 8; Increase (Mus musculus [5]): -38.3%; ILS at 10 mg/kg (Mus musculus [6]): 0%; Increase (Mus musculus [7]): 11.6%; Increase (Mus musculus [8]): 4.2%; ILS at 35 mg/kg (Mus musculus [9]): -13%; ILS at 15 mg/kg (Mus musculus [10]): 0%; Median day of death (Mus musculus [11]): 8; Increase (Mus musculus [12]): 6.3%; ILS (Mus musculus [13]): Toxic; Median day of death (Mus musculus [14]): 8; Increase (Mus musculus [15]): -57.5%; Increase (Mus musculus [16]): -2.2%; Median day of death (Mus musculus [17]): 7

**Q.** `O=NN(CCCl)C(=O)NC1CCCCC1` [LOMUSTINE] was tested. Which ILS at 50 mg/kg (Mus musculus [18]) did it give?
**A.** 350%

**Q.** What about the No. of survivors (Mus musculus [19]) of the same molecule?
**A.** 1

**Q.** And the No. of survivors (Mus musculus [20])?
**A.** 8

**Q.** What about the “Median day of death” value (Mus musculus [21]) of the same molecule?
**A.** 26.5 and 20

**Q.** And the No. of survivors (Mus musculus [22])?
**A.** 8

**Q.** What about the ILS at 80 mg/kg (Mus musculus [23]) of the same molecule?
**A.** 42%

**Q.** What about the ILS (Mus musculus [24]) of the same molecule?
**A.** 278% and 185%

**Q.** And the Increase (Mus musculus [5])?
**A.** -25.6%

**Q.** What about the Increase (Mus musculus [7]) of the same molecule?
**A.** 189.3%

**Q.** And the No. of survivors (Mus musculus [25])?
**A.** 10

**Q.** And the “Median day of death” value (Mus musculus [26])?
**A.** 25

**Q.** And the Increase (Mus musculus [8])?
**A.** 21.2%

**Q.** And the No. of survivors (Mus musculus [27])?
**A.** 3

**Q.** What about the No. of survivors (Mus musculus [28]) of the same molecule?
**A.** 8

**Q.** What about the ILS at 40 mg/kg (Mus musculus [29]) of the same molecule?
**A.** 257%

**Q.** What about the No. of survivors (Mus musculus [30]) of the same molecule?
**A.** 8

**Q.** What about the “Median day of death” value (Mus musculus [11]; 30 mg/kg) of the same molecule?
**A.** 37.5 and 15

**Q.** What about the ILS at 80 mg/kg (Mus musculus [31]) of the same molecule?
**A.** 135%

**Q.** What about the “Median day of death” value (Mus musculus [32]) of the same molecule?
**A.** 16.5 and 10

**Q.** What about the Increase (Mus musculus [12]) of the same molecule?
**A.** 53.1%

**Q.** And the No. of survivors (Mus musculus [33])?
**A.** 9

**Q.** And the No. of survivors (Mus musculus [34])?
**A.** 8

**Q.** And the Increase (Mus musculus [15])?
**A.** -36.2%

**Q.** What about the Increase (Mus musculus [16]) of the same molecule?
**A.** 95.9%
